In brackets after ≈: the same amount, converted by molar mass.
Assays:
[1] = Measured ionization constant (pKa); type: physicochemical; conditions: read-out: pKa1
Procedure, shortened: (§1)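 Spectrophotometric titration at 20 ± 1 °C, 0.1 M ionic strength, pH varied with H2SO4 or NaOH made up in the compound stock. Absorbance followed at compound-specific wavelengths chosen from 200–400 nm scans. pKa1 and pKa2 taken as the inflection points of the two-step absorbance vs pH curve.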

[2] = Dissociation constant (pKa); type: physicochemical; conditions: read-out: pKa2; procedure, shortened: as §1
[3] = HPLC capacity factor (k'); type: ADME
Procedure, shortened: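 Ion-pair reversed-phase HPLC on ODS-2 (10 μm) at 45 °C. Mobile phase: 10 mM sodium heptanesulfonate plus 50 mM KH2PO4 (pH 3.5)–methanol 45:55, 1 mL/min. Samples at 100 μg/mL in DMF, injected in duplicate, UV 280 nm. k' = (tR − t0)/t0.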

[4] = Solubility (buffer pH 7.4); type: physicochemical; conditions: read-out: S
Procedure, shortened: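 Excess solid shaken in 0.05 M phosphate buffer pH 7.4 for 24 h at 25 °C. Suspension filtered through 0.22 μm, discarding the first portion. Filtrate diluted in 0.1 N HCl or 0.1 N NaOH and read by UV at the compound's absorbance maximum.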

[5] = AUC (0-4 hr) ug/ml/h; type: ADME, cell-free; parameters: time < 4 hr; concentration or dose not given beside the values; conditions: plasma
Procedure, shortened: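 Mice dosed once orally at 50 mg/kg; blood taken from groups of six mice at 0.5, 1, 2 and 4 h. Serum drug assayed by disk agar diffusion bioassay (Bacillus subtilis ATCC 6633 on Seed Agar, 37 °C, 18 h), giving total activity.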

Bacillus cereus = experiment: In vitro minimum inhibitory concentration for Bacillus cereus ATCC 11778; type: functional
Procedure, shortened: (§2)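 Serial 2-fold agar dilution in Mueller Hinton medium, run alongside a reference quinolone. Inoculum adjusted to 10⁸ cfu/mL; compound range 0.007–16 μg/mL.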

Bacillus subtilis = experiment: In vitro minimum inhibitory concentration for Bacillus subtilis ATCC 6633; type: functional; procedure, shortened: as §2
Escherichia coli = experiment: In vitro minimum inhibitory concentration for Escherichia coli ATCC 10799; type: functional; procedure, shortened: as §2
Enterobacter cloacae = experiment: In vitro minimum inhibitory concentration for Enterobacter cloacae ATCC 23355; type: functional
Klebsiella pneumoniae = experiment: In vitro minimum inhibitory concentration to inhibit Klebsiella pneumoniae ATCC 10031; type: functional; procedure, shortened: as §2
Mus musculus [6] = experiment: Evaluation of efficacy on systemic infections Escherichia coli HM-42, after oral administration in mice; type: functional
Procedure, shortened: (§3)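 Single oral dose given immediately after infection, one of four doses per group, chosen from in vitro activity. Survival scored after one week. ED50 (total mg/kg protecting 50%) interpolated from survival rates.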

Mus musculus [7] = experiment: Evaluation of efficacy on systemic infections Pseudomonas aeruginosa HS-116, after oral administration in mice; type: functional; procedure, shortened: as §3
Mus musculus [8] = experiment: Evaluation of efficacy on systemic infections Staphylococcus aureus HS-93, after oral administration in mice; type: functional; procedure, shortened: as §3
Morganella morganii = experiment: In vitro minimum inhibitory concentration for Morganella morganii ATCC 8019; type: functional; procedure, shortened: as §2
Proteus vulgaris = experiment: In vitro minimum inhibitory concentration for Proteus vulgaris ATCC 8427; type: functional; procedure, shortened: as §2
[9] = system: Staphylococcus epidermidis; experiment: In vitro minimum inhibitory concentration for Staphylococcus epidermidis ATCC 155-1; type: functional; procedure, shortened: as §2
Staphylococcus aureus = experiment: In vitro minimum inhibitory concentration for Staphylococcus aureus ATCC 25178; type: functional; procedure, shortened: as §2
Enterococcus faecalis = experiment: In vitro minimum inhibitory concentration for Streptococcus faecalis ATCC 10541; type: functional; procedure, shortened: as §2
Pseudomonas aeruginosa = experiment: In vitro minimum inhibitory concentration for Pseudomonas aeruginosa ATCC 10145; type: functional; procedure, shortened: as §2
[10] = Measured inonisation constant (pKa); type: physicochemical; conditions: read-out: pKa2; procedure, shortened: as §1

| Compound | pKa [1] | pKa [2] | Log k' [3] | solubility [4] | AUC [5] | MIC (Bacillus cereus) | MIC (Bacillus subtilis) | MIC (Escherichia coli) | MIC (Enterobacter cloacae) | MIC (Klebsiella pneumoniae) | MIC (Morganella morganii) | MIC (Proteus vulgaris) | MIC [9] | MIC (Staphylococcus aureus) | MIC (Enterococcus faecalis) | MIC (Pseudomonas aeruginosa) | pKa [10] | ED50 (Mus musculus [6]) | ED50 (Mus musculus [7]) | ED50 (Mus musculus [8]) |
| --- | --- | --- | --- | --- | --- | --- | --- | --- | --- | --- | --- | --- | --- | --- | --- | --- | --- | --- | --- | --- |
| C[C@H]1[C@H](N)CN1c1c(F)cc2c(=O)c(C(=O)O)cn(C3CC3)c2c1Cl | 6.04 | 8.47 | 0.1361 | 12 µg/mL (≈ 32.8 µM) | 5200 ng·h/mL | 0.03 µg/mL (≈ 0.082 µM) | 0.03 µg/mL (≈ 0.082 µM) | 0.007 µg/mL (≈ 0.0191 µM) | 0.03 µg/mL (≈ 0.082 µM) | 0.007 µg/mL (≈ 0.0191 µM) | 0.03 µg/mL (≈ 0.082 µM) | 0.03 µg/mL (≈ 0.082 µM) | 0.03 µg/mL (≈ 0.082 µM) | 0.03 µg/mL (≈ 0.082 µM) | 0.06 µg/mL (≈ 0.164 µM) | 0.12 µg/mL (≈ 0.328 µM) | – | 2.8 mg/kg | 38 mg/kg | 9.6 mg/kg |
| CCNC1CN(c2cc3c(cc2F)c(=O)c(C(=O)O)cn3C2CC2)C1 | 6.48 | – | – | – | – | – | – | – | – | – | – | – | – | – | – | – | 8.62 | – | – | – |
| CN(C)C1(C)CN(c2c(F)cc3c(=O)c(C(=O)O)cn(C4CC4)c3c2F)C1 | 6.05 | 8.12 | 0.604 | 23.6 µg/mL (≈ 62.5 µM) | – | – | – | – | – | – | – | – | – | – | – | – | – | – | – | – |
| C[C@H]1[C@H](N)CN1c1nc2c(cc1F)c(=O)c(C(=O)O)cn2C1CC1 | 6.26 | 8.31 | -0.0304 | 20.3 µg/mL (≈ 61.1 µM) | 27200 ng·h/mL | 0.06 µg/mL (≈ 0.181 µM) | 0.03 µg/mL (≈ 0.0903 µM) | 0.03 µg/mL (≈ 0.0903 µM) | 0.03 µg/mL (≈ 0.0903 µM) | 0.03 µg/mL (≈ 0.0903 µM) | 0.03 µg/mL (≈ 0.0903 µM) | 0.06 µg/mL (≈ 0.181 µM) | 0.12 µg/mL (≈ 0.361 µM) | 0.12 µg/mL (≈ 0.361 µM) | 0.25 µg/mL (≈ 0.752 µM) | 0.5 µg/mL (≈ 1.5 µM) | – | 3.5 mg/kg | 95.4 mg/kg | 13.8 mg/kg |
| CC1(N)CN(c2c(F)cc3c(=O)c(C(=O)O)cn(C4CC4)c3c2Cl)C1 | 6.08 | 8.45 | 0.1061 | 1.7 µg/mL (≈ 4.65 µM) | – | – | – | – | – | – | – | – | – | – | – | – | – | – | – | – |
| C[C@H]1[C@H](N)CN1c1c(F)cc2c(=O)c(C(=O)O)cn(C3CC3)c2c1F | 6.13 | 8.35 | 0.0755 | 23.2 µg/mL (≈ 66.4 µM) | 24500 ng·h/mL | 0.06 µg/mL (≈ 0.172 µM) | 0.03 µg/mL (≈ 0.0859 µM) | 0.015 µg/mL (≈ 0.0429 µM) | 0.03 µg/mL (≈ 0.0859 µM) | 0.03 µg/mL (≈ 0.0859 µM) | 0.03 µg/mL (≈ 0.0859 µM) | 0.06 µg/mL (≈ 0.172 µM) | 0.06 µg/mL (≈ 0.172 µM) | 0.06 µg/mL (≈ 0.172 µM) | 0.25 µg/mL (≈ 0.716 µM) | 0.25 µg/mL (≈ 0.716 µM) | – | 2 mg/kg | 22.1 mg/kg | 9 mg/kg |

Second part, led by results:

| pKa [1] | pKa [2] | Log k' [3] | solubility [4] | AUC [5] | MIC (Bacillus cereus) | MIC (Bacillus subtilis) | MIC (Escherichia coli) | MIC (Enterobacter cloacae) | MIC (Klebsiella pneumoniae) | MIC (Morganella morganii) | MIC (Proteus vulgaris) | MIC [9] | MIC (Staphylococcus aureus) | MIC (Enterococcus faecalis) | MIC (Pseudomonas aeruginosa) | pKa [10] | Compound | ED50 (Mus musculus [6]) | ED50 (Mus musculus [7]) | ED50 (Mus musculus [8]) |
| --- | --- | --- | --- | --- | --- | --- | --- | --- | --- | --- | --- | --- | --- | --- | --- | --- | --- | --- | --- | --- |
| 6.47 | 8.65 | 0.0875 | 0.7 µg/mL (≈ 2.03 µM) | – | – | – | – | – | – | – | – | – | – | – | – | – | CNC1(C)CN(c2cc3c(cc2F)c(=O)c(C(=O)O)cn3C2CC2)C1 | – | – | – |
| 6.13 | 8.5 | 0.292 | 13.1 µg/mL (≈ 36.1 µM) | 20800 ng·h/mL | 0.06 µg/mL (≈ 0.165 µM) | 0.03 µg/mL (≈ 0.0826 µM) | 0.06 µg/mL (≈ 0.165 µM) | 0.03 µg/mL (≈ 0.0826 µM) | 0.03 µg/mL (≈ 0.0826 µM) | 0.06 µg/mL (≈ 0.165 µM) | 0.12 µg/mL (≈ 0.33 µM) | 0.06 µg/mL (≈ 0.165 µM) | 0.06 µg/mL (≈ 0.165 µM) | 0.5 µg/mL (≈ 1.38 µM) | 0.5 µg/mL (≈ 1.38 µM) | – | CN[C@H]1CN(c2c(F)cc3c(=O)c(C(=O)O)cn(C4CC4)c3c2F)[C@@H]1C | 2.3 mg/kg | 70.5 mg/kg | 11.2 mg/kg |
| 6.5 | 8.6 | 0.179 | 9.2 µg/mL (≈ 26.6 µM) | 10300 ng·h/mL | 0.12 µg/mL (≈ 0.347 µM) | 0.03 µg/mL (≈ 0.0869 µM) | 0.06 µg/mL (≈ 0.174 µM) | 0.03 µg/mL (≈ 0.0869 µM) | 0.03 µg/mL (≈ 0.0869 µM) | 0.06 µg/mL (≈ 0.174 µM) | 0.12 µg/mL (≈ 0.347 µM) | 0.06 µg/mL (≈ 0.174 µM) | 0.12 µg/mL (≈ 0.347 µM) | 0.25 µg/mL (≈ 0.724 µM) | 0.5 µg/mL (≈ 1.45 µM) | – | CN[C@H]1CN(c2cc3c(cc2F)c(=O)c(C(=O)O)cn3C2CC2)[C@@H]1C | 2 mg/kg | 80.4 mg/kg | 23.3 mg/kg |
